Reference: ChEMBL document CHEMBL1177673, “New 2-arylnaphthalenediols and triol inhibitors of HIV-1 integrase--discovery of a new polyhydroxylated antiviral agent” (Bioorg Med Chem, 2010)

Legend:
[1] = test system: Human immunodeficiency virus 1; assay: Antiviral activity against HIV1 […] in human HeLaP4 cells assessed as beta-galactosidase activity after 72 hrs; format: functional, organism-based; conditions: Human immunodeficiency virus 1, HeLaP4, 72 h
Method in brief: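 Virus (HIV-1 pNL4-3) made by transfecting P4 cells with the genomic clone. Infected CEM4fx cells in triplicate grown with increasing drug concentrations for 3 days. Supernatants collected at 72 h were used to infect HeLa-CD4-β-gal (P4) reporter cells for 24 h. Cells were lysed (50 mM 2-mercaptoethanol, 10 mM MgSO4, 25 mM EDTA, 0.125% NP40), incubated with CPRG, and read at 570 nm. Replicates averaged.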

[2] = Cytotoxicity gainst human HeLaP4 cells after 3 days by MTT assay; format: cell-based
[3] = Therapeutic index, ratio of CC50 for human HeLaP4 cells to EC50 for HIV1 […]; format: cell-based; conditions: read-out: Ratio CC50/EC50
[4] = molecular target: Human immunodeficiency virus type 1 integrase (Human immunodeficiency virus 1, UniProt Q7ZJM1); assay: Inhibition of HIV1 integrase after 1 hr by ELISA
Human immunodeficiency virus type 1 integrase, sequence (Q7ZJM1 whole entry): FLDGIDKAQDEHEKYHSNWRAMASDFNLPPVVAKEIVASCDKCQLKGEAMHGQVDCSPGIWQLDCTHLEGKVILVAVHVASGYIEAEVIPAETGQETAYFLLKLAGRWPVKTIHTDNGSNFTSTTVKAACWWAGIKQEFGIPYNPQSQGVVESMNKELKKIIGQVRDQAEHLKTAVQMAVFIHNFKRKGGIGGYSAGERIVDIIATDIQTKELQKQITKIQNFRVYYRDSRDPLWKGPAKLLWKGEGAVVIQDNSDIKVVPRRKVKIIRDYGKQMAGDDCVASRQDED
Method in brief: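 ELISA with annealed oligos (7 nM): a 3′-biotin strand and a 5′-digoxigenin complementary strand. Integrase was diluted in 750 mM NaCl, 10 mM Tris pH 7.6, 10% glycerol, 1 mM β-mercaptoethanol, 0.1 mg/mL BSA. Reaction in 10 mM MgCl₂, 5 mM DTT, 20 mM HEPES pH 7.5, 5% PEG, 15% DMSO, 1 h at 37 °C. Detection by immunosorbent assay on avidin-coated plates.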

[5] = test system: MT4; assay: Cytotoxicity gainst human MT4 cells after 3 days by MTT assay; format: cell-based; conditions: MT4, 72 h
Method in brief: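 MT-4 cells in the MT-4/MTT format. CC50 determined in parallel with the antiviral EC50 using the MTT formazan read-out.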

[6] = test system: Human immunodeficiency virus 1; assay: Antiviral activity against HIV1 3B infected in human MT4 cells assessed as inhibition of virus-induced cytopathic effect by MTT assay; format: functional; conditions: Human immunodeficiency virus 1, 3B
Method in brief: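 HIV-1 IIIB stock titred on MT-4 cells to find CCID50. MT-4 cells infected with 100–300 CCID50 in the presence of fivefold serial drug dilutions. Protection from virus-induced cytopathic effect read by MTT reduction to formazan, measured spectrophotometrically. EC50 taken as the concentration giving 50% protection.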

[7] = Therapeutic index, ratio of CC50 for human MT4 cells to EC50 for HIV1 3B; format: cell-based; conditions: read-out: Ratio CC50/EC50
Method in brief: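 MT-4 cells were infected with 100–300 CCID₅₀ of HIV-1 IIIB, with the CCID₅₀ titrated on MT-4 cells. Drugs were added as fivefold serial dilutions. Protection from virus-induced cytopathic effect was read by MTT reduction to formazan, giving EC₅₀, and CC₅₀ was determined in parallel.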

Oc1ccc(-c2ccc3cc(O)c(O)cc3c2)cc1O
EC50 [1]: 9.9 µM | CC50 at 72 h [2]: 51 µM | selectivity ratio [3]: 5

Oc1ccc(-c2ccc3c(O)c(O)ccc3c2)cc1
IC50 [4]: 8.1 µM

Oc1ccccc1-c1ccc2c(O)c(O)ccc2c1
IC50 [4]: 10 µM

Oc1ccc2cc(-c3cccc(C(F)(F)F)c3)ccc2c1O
IC50 [4]: 10 µM

Oc1ccc2cc(-c3cccc(F)c3)ccc2c1O
IC50 [4]: 9.6 µM

Oc1ccc2cc(-c3ccc(C(F)(F)F)cc3)ccc2c1O
IC50 [4]: 10 µM

Oc1ccc2cc(-c3ccccc3F)ccc2c1O
IC50 [4]: 7.3 µM

Oc1ccc(-c2ccc3c(O)c(O)ccc3c2)cc1O
IC50 [4]: 2.2 µM | EC50 [1]: 40 µM | CC50 at 72 h [2]: > 100 µM

Oc1ccc2cc(-c3ccccc3C(F)(F)F)ccc2c1O
IC50 [4]: 6 µM

Oc1ccc2cc(-c3ccc(F)cc3)ccc2c1O
IC50 [4]: 8 µM

Oc1ccc2cc(-c3ccccc3)ccc2c1O
IC50 [4]: 6 µM

Oc1cccc(-c2ccc3c(O)c(O)ccc3c2)c1
IC50 [4]: 4.8 µM

Oc1cccc(-c2ccc3c(O)c(O)ccc3c2)c1O
IC50 [4]: 1 µM | EC50 [1]: > 100 µM | CC50 at 72 h [2]: > 100 µM

Oc1cc(-c2ccc3cc(O)c(O)c(O)c3c2)cc(O)c1O
IC50 [4]: 0.5 µM | CC50 [5]: > 1 µM | EC50 [6]: 1 µM

O=C1C(=O)c2cc(-c3cc(O)c(O)c(O)c3)ccc2C(Oc2c(O)cc(-c3ccc4cc(O)c(O)c(O)c4c3)cc2O)=C1O
IC50 [4]: 0.85 µM | selectivity ratio [7]: 19 | EC50 [1]: 1.15 µM | CC50 at 72 h [2]: 85 µM | selectivity ratio [3]: 74
